ChEMBL document CHEMBL3045743, “Synthesis and herbicidal activity of isoindoline-1,3-dione substituted benzoxazinone derivatives containing a carboxylic ester group” (J Agric Food Chem, 2009)

What was measured:
Gossypium [1] = assay: Phytotoxicity against Gossypium (cotton) assessed as growth inhibition at 7.5 to 60 g.a.i/ha post-emergent application measured after 15 days by greenhouse crop selectivity assay; format: organism-based; conditions: in vivo, other, 360 h
Summary of the method: (§1)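 Postemergence crop selectivity test on pot-grown plants in a greenhouse, in clay soil (pH 6.5, 1.7% organic matter, CEC 12.9 cmol/kg). Stock was diluted with water and sprayed at 60, 30, 15 or 7.5 g a.i./ha, in triplicate. Growth inhibition was rated visually against untreated controls after 15 days and given as the triplicate mean percentage.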

Abutilon theophrasti [2] = assay: Post-emergence herbicidal activity against Abutilon theophrasti (velvetleaf) assessed as growth inhibition at 15 g.a.i./ha applied at two-leaf stage measured after 15 days; format: functional; conditions: 360 h, read-out: GI
Summary of the method: (§2)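 Pot-grown weeds sown 5 mm deep in greenhouse clay soil (pH 6.5, 1.7% organic matter, CEC 12.9 cmol/kg) at 22-25 °C. Stock diluted with water and sprayed post-emergence: dicots at 2-leaf stage, monocots at 1-leaf stage. Untreated and DMF solvent controls were included. % growth inhibition was scored visually versus untreated controls after 15 days. Triplicates averaged.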

Abutilon theophrasti [3] = assay: Pre-emergence herbicidal activity against Abutilon theophrasti (velvetleaf) assessed as growth inhibition at 75 g.a.i./ha applied 24 hr after seeds were sown measured after 15 days; format: functional; conditions: read-out: GI
Summary of the method: (§3)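 Weeds sown 5 mm deep in pots of greenhouse clay soil (pH 6.5, 37.5% clay, CEC 12.9 cmol/kg) and grown at 22-25 °C. Water-diluted formulation was applied pre-emergence 24 h after sowing. Untreated and DMF solvent controls were included. Growth inhibition was visually rated in % against untreated controls after 15 days, as the mean of triplicates.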

Chenopodium album = assay: Pre-emergence herbicidal activity against Chenopodium album assessed as growth inhibition at 37.5 g.a.i./ha applied 24 hr after seeds were sown measured after 15 days; format: functional; conditions: read-out: GI; summary of the method: as §3
Echinochloa crus-galli [4] = assay: Pre-emergence herbicidal activity against Echinochloa crus-galli (barnyard grass) assessed as growth inhibition at 75 g.a.i./ha applied 24 hr after seeds were sown measured after 15 days; format: functional; conditions: read-out: GI; summary of the method: as §3
[5] = system: Brassica rapa subsp. oleifera; assay: Phytotoxicity against Brassica rapa subsp. oleifera assessed as growth inhibition at 300 g.a.i/ha pre-emergent application measured after 15 days by greenhouse crop selectivity assay; format: functional; conditions: pre-emergence, 360 h, read-out: GI
Summary of the method: (§4)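 Pot-grown crop in greenhouse clay soil (pH 6.5, 1.7% organic matter, 37.5% clay, CEC 12.9 cmol/kg). Stock diluted with water and applied pre-emergence at 300, 150, 75 or 37.5 g a.i./ha. Cultivated 15 days, then phytotoxicity scored visually as % growth inhibition versus untreated controls. Triplicate treatments, averaged.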

Digitaria sanguinalis [6] = assay: Pre-emergence herbicidal activity against Digitaria sanguinalis (hairy crabgrass) assessed as growth inhibition at 15 g.a.i./ha applied 24 hr after seeds were sown measured after 15 days; format: functional; conditions: read-out: GI; summary of the method: as §3
Amaranthus spinosus [7] = assay: Post-emergence herbicidal activity against Amaranthus spinosus assessed as growth inhibition at 15 g.a.i./ha applied at two-leaf stage measured after 15 days; format: functional; conditions: 360 h, read-out: GI; summary of the method: as §2
[8] = Phytotoxicity against Oryza sativa (rice) assessed as growth inhibition at 300 g.a.i/ha pre-emergent application measured after 15 days by greenhouse crop selectivity assay; format: organism-based, L.; conditions: in vivo, read-out: GI
Summary of the method: (§5)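 Pre-emergence greenhouse crop selectivity test on pot-grown plants in clay soil (pH 6.5, 1.7% organic matter, 37.5% clay, CEC 12.9 cmol/kg). Stock solutions were diluted with water and applied at 300, 150, 75 or 37.5 g a.i./ha, in triplicate. After 15 days, phytotoxicity was scored visually against untreated controls as % crop growth inhibition, averaged over the triplicates.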

Echinochloa crus-galli [9] = assay: Post-emergence herbicidal activity against Echinochloa crus-galli (barnyard grass) assessed as growth inhibition at 15 g.a.i./ha applied at one-leaf stage measured after 15 days; format: functional; conditions: 360 h, read-out: GI; summary of the method: as §2
Setaria viridis [10] = assay: Pre-emergence herbicidal activity against Setaria viridis (green foxtail) assessed as growth inhibition at 15 g.a.i./ha applied 24 hr after seeds were sown measured after 15 days; format: functional; conditions: read-out: GI; summary of the method: as §3
Setaria viridis [11] = assay: Pre-emergence herbicidal activity against Setaria viridis (green foxtail) assessed as growth inhibition at 7.5 g.a.i./ha applied 24 hr after seeds were sown measured after 15 days; format: functional; conditions: read-out: GI
Summary of the method: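 Secondary pre-emergence test run at 7.5, 15 and 37.5 g a.i./ha on pot-grown weeds in a greenhouse at 22-25 °C. Seeds sown 5 mm deep in clay soil (pH 6.5, 1.7% organic matter, CEC 12.9 cmol/kg). Stock diluted with water and applied 24 h after sowing. Done in triplicate; visual % growth inhibition vs untreated after 15 days, averaged.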

Amaranthus spinosus [12] = assay: Post-emergence herbicidal activity against Amaranthus spinosus assessed as growth inhibition at 7.5 g.a.i./ha applied at two-leaf stage measured after 15 days; format: functional; conditions: 360 h, read-out: GI; summary of the method: as §2
[13] = system: Brassica rapa subsp. oleifera; assay: Phytotoxicity against Brassica rapa subsp. oleifera assessed as growth inhibition at 150 g.a.i/ha pre-emergent application measured after 15 days by greenhouse crop selectivity assay; format: functional; conditions: pre-emergence, 360 h, read-out: GI; summary of the method: as §4
Zea mays = assay: Phytotoxicity against Zea mays (maize) assessed as growth inhibition at 150 g.a.i/ha pre-emergent application measured after 15 days by greenhouse crop selectivity assay; format: organism-based; conditions: in vivo, other, 360 h; summary of the method: as §5
Setaria viridis [14] = assay: Post-emergence herbicidal activity against Setaria viridis (green foxtail) assessed as growth inhibition at 37.5 g.a.i./ha applied at one-leaf stage measured after 15 days; format: functional; conditions: 360 h, read-out: GI; summary of the method: as §2
Digitaria sanguinalis [15] = assay: Post-emergence herbicidal activity against Digitaria sanguinalis (hairy crabgrass) assessed as growth inhibition at 75 g.a.i./ha applied at one-leaf stage measured after 15 days; format: functional; conditions: 360 h, read-out: GI; summary of the method: as §2
[16] = Phytotoxicity against Oryza sativa (rice) assessed as growth inhibition at 75 g.a.i/ha pre-emergent application measured after 15 days by greenhouse crop selectivity assay; format: organism-based, L.; conditions: in vivo, 75 g.a.i/ha, read-out: GI; summary of the method: as §5
Gossypium [17] = assay: Phytotoxicity against Gossypium (cotton) assessed as growth inhibition at 37.5 g.a.i/ha pre-emergent application measured after 15 days by greenhouse crop selectivity assay; format: organism-based; conditions: in vivo, other, 360 h; summary of the method: as §5
Digitaria sanguinalis [18] = assay: Pre-emergence herbicidal activity against Digitaria sanguinalis (hairy crabgrass) assessed as growth inhibition at 37.5 g.a.i./ha applied 24 hr after seeds were sown measured after 15 days; format: functional; conditions: read-out: GI; summary of the method: as §3
Arachis hypogaea [19] = assay: Phytotoxicity against Arachis hypogaea (peanut) assessed as growth inhibition at 7.5 to 60 g.a.i/ha post-emergent application measured after 15 days by greenhouse crop selectivity assay; format: organism-based; conditions: in vivo, other, 360 h; summary of the method: as §1
Echinochloa crus-galli [20] = assay: Pre-emergence herbicidal activity against Echinochloa crus-galli (barnyard grass) assessed as growth inhibition at 37.5 g.a.i./ha applied 24 hr after seeds were sown measured after 15 days; format: functional; conditions: read-out: GI; summary of the method: as §3
[21] = Phytotoxicity against Oryza sativa (rice) assessed as growth inhibition at 150 g.a.i/ha pre-emergent application measured after 15 days by greenhouse crop selectivity assay; format: organism-based, L.; conditions: in vivo, read-out: GI; summary of the method: as §5
Arachis hypogaea [22] = assay: Phytotoxicity against Arachis hypogaea (peanut) assessed as growth inhibition at 75 g.a.i/ha pre-emergent application measured after 15 days by greenhouse crop selectivity assay; format: organism-based; conditions: in vivo, other, 360 h; summary of the method: as §5
Triticum aestivum = assay: Phytotoxicity against Triticum aestivum (wheat) assessed as growth inhibition at 7.5 to 60 g.a.i/ha post-emergent application measured after 15 days by greenhouse crop selectivity assay; format: organism-based; conditions: in vivo, other, 360 h; summary of the method: as §1
[23] = system: Brassica rapa subsp. oleifera; assay: Phytotoxicity against Brassica rapa subsp. oleifera assessed as growth inhibition at 37.5 g.a.i/ha pre-emergent application measured after 15 days by greenhouse crop selectivity assay; format: functional; conditions: pre-emergence, 360 h, read-out: GI; summary of the method: as §4

Compound | Activity (Gossypium [1]) | inhibition of growth at 15 g/ha (Abutilon theophrasti [2]) [%] | inhibition of growth at 75 g/ha (Abutilon theophrasti [3]) [%] | inhibition of growth at 37.5 g/ha (Chenopodium album) [%] | inhibition of growth at 75 g/ha (Echinochloa crus-galli [4]) [%] | inhibition of growth at 300 g/ha [5] [%] | inhibition of growth at 15 g/ha (Digitaria sanguinalis [6]) [%] | inhibition of growth at 15 g/ha (Amaranthus spinosus [7]) [%] | inhibition at 360 h [8] [%] | inhibition of growth at 15 g/ha (Echinochloa crus-galli [9]) [%] | inhibition of growth at 15 g/ha (Setaria viridis [10]) [%] | inhibition of growth at 7.5 g/ha (Setaria viridis [11]) [%] | inhibition of growth at 7.5 g/ha (Amaranthus spinosus [12]) [%] | inhibition of growth at 150 g/ha [13] [%] | inhibition of growth at 37.5 g/ha (Setaria viridis [14]) [%] | inhibition of growth at 75 g/ha (Digitaria sanguinalis [15]) [%] | growth inhibition (GI) (Gossypium [17]) | inhibition of growth at 37.5 g/ha (Digitaria sanguinalis [18]) [%] | Activity (Arachis hypogaea [19]) | inhibition of growth at 37.5 g/ha (Echinochloa crus-galli [20]) [%] | further results
CCOC(=O)C(C)N1C(=O)C(C)Oc2cc(F)c(N3C(=O)C4=C(CCCC4)C3=O)cc21 (configuration not stated) | Toxic | 100 | > 80 | 100 | > 80 | > 10 | 40 | 100 | > 10 | 30 | 40 | 0 | 100 | > 10 | 50 | > 80 | Not Active | 80 | Toxic | 30 | growth inhibition (GI) (Zea mays): Not Active; inhibition at 360 h [16]: > 10%; inhibition at 360 h [21]: > 10%; growth inhibition (GI) (Arachis hypogaea [22]): Not Active; Activity (Triticum aestivum): Toxic; inhibition of growth at 37.5 g/ha [23]: > 10%
C#CCN1C(=O)COc2cc(F)c(N3C(=O)C4=C(CCCC4)C3=O)cc21 [FLUMIOXAZIN] | Toxic | 100 | > 80 | 100 | > 80 | > 10 | 50 | 100 | > 10 | 70 | 50 | 0 | 100 | > 10 | 95 | > 80 | Not Active | 80 | Toxic | 70 | inhibition at 360 h [16]: > 10%; inhibition at 360 h [21]: > 10%; growth inhibition (GI) (Arachis hypogaea [22]): Not Active; Activity (Triticum aestivum): Toxic; inhibition of growth at 37.5 g/ha [23]: > 10%
CCOC(=O)C(CC)N1C(=O)C(C)Oc2cc(F)c(N3C(=O)C4=C(CCCC4)C3=O)cc21 (configuration not stated) | Toxic | 100 | > 80 | 100 | > 80 | > 10 | 0 | 100 | > 10 | 0 | 0 | 0 | 100 | > 10 | 70 | > 80 | Not Active | 0 | Toxic | 0 | growth inhibition (GI) (Zea mays): Not Active; inhibition at 360 h [21]: > 10%; growth inhibition (GI) (Arachis hypogaea [22]): Not Active; Activity (Triticum aestivum): Toxic; inhibition of growth at 37.5 g/ha [23]: > 10%
COC(=O)C(C)N1C(=O)C(C)Oc2cc(F)c(N3C(=O)C4=C(CCCC4)C3=O)cc21 (configuration not stated) | Toxic | 100 | > 80 | 100 | > 80 | > 10 | 10 | 100 | > 10 | 30 | 10 | 0 | 100 | > 10 | 80 | > 80 | Not Active | 50 | Toxic | 80 | growth inhibition (GI) (Zea mays): Not Active; inhibition at 360 h [16]: > 10%; inhibition at 360 h [21]: > 10%; growth inhibition (GI) (Arachis hypogaea [22]): Not Active; Activity (Triticum aestivum): Toxic; inhibition of growth at 37.5 g/ha [23]: > 10%
